Assay outcomes deposited in PubChem BioAssay by several laboratories.
Arbovirus inh: blocks arbovirus infection; arbovirus infection cell-based antiviral screen; inhibition, % at 10 µM; 0.37% of 200,000 active; AID 1251; in the data active means inhibition above about 30%
RAM network inh: blocks the yeast RAM network; inhibition, % at 50 µM; S. cerevisiae dse1pr::URA3 reporter, 5-FOA growth OD615, 2 d; analog-sensitive cbk1-as2 kinase mutant strain; 1.8% of 190,000 active; AID 868;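 active means inhibition above a set limit, 3 SD over mean compound inhibition, cut at about 8.4% in these data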;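 further: 0% = DMSO-only wells with no growth and 100% = 10 µM 1-NA-PP1 full growth; inhibition rescues growth on 5-FOA so higher OD means more RAM inhibition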
NCF1 inh: blocks human p47phox regulatory protein of NADPH oxidases. P14598. p47phox/p22phox peptide binding, fluorescence polarization, 2 h. inhibition, % at 24.7 µM. 0.53% of 220,000 active;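 active means inhibition above about 30%, limit read from the data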;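 further: 0% = p47phox with labelled peptide and 100% = labelled peptide alone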
Target sequence (P14598 whole entry, looked up): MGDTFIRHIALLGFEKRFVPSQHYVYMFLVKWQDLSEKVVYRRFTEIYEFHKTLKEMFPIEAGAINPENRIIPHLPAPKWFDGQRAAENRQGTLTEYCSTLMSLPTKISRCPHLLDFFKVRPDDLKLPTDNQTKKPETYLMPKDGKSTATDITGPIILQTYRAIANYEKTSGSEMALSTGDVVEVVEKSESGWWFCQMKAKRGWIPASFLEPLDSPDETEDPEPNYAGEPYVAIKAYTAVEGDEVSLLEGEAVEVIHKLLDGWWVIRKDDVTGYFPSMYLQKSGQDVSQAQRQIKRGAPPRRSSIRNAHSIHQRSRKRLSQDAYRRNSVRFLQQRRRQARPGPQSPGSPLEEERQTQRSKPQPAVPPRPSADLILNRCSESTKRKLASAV
WT yeast gro inh: growth inhibition of WT yeast, mitochondrial fusion screen. mitochondrial fusion phenotypic screen, WT strain. inhibition, % at 10 µM. 2.1% of 190,000 active. AID 1362; in the data active means inhibition above about 58%; tested in S. cerevisiae
Hck-Nef inh: blocks Nef-activated human Hck kinase. Recombinant Hck-YEEI plus Nef, Z-Lyte FRET kinase assay. P08631. inhibition, % at 20 µM. 0.68% of 220,000 active;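 active means Hck-Nef kinase inhibition above about 50%, limit read from the data; inactive means inhibition below that limit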;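 further: 0% = DMSO with Hck plus Nef and 100% = Hck alone without Nef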
Biofilm kill mix: mixtures killing C. albicans biofilm | AID 1242 | 0.02% of 120,000 active | inhibition, % at 7.6 µM | C. albicans biofilm persisters + clotrimazole, fluorescence viability; primary screen in compound mixtures of four per well;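 further: compounds exposed to preformed 24 h biofilms for 48 h; 0% = untreated biofilm control and 100% = clotrimazole plus chlorhexidine kill blank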
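Probe or stimulus – Clotrimazole 50 µg/mL co-treatment · System – C. albicans biofilms · Schedule – 24 h biofilm formation, then 48 h compound exposure, 37 °C · Evaluation – percent inhibition of biofilm viability · Technique – 2-h Alamar Blue fluorescence, 535/590 nm excitation/emission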
* hit, by the source's call; x = not tested or not shown. Rows were chosen to be rich in hits. Some 4.6% of all compounds tested hit in one or more screens of this group.

SMILES	Arbovirus inh	RAM network inh	NCF1 inh	WT yeast gro inh	Hck-Nef inh	Biofilm kill mix
O=[N+]([O-])c1ccc2nc(-c3ccc(Cl)cc3)[nH]c2c1	-13	1	-18	63*	9	6
O=S(=O)(NCCC(c1ccc(F)cc1)c1ccco1)c1ccccc1 (centres undefined)	-13	3	-11	60*	1	6
Cc1ccc(C)c(NC(=S)NCCSc2ccc(Cl)cc2)c1	-40	8	7	78*	-1	-3
CC(=O)O[C@]1(C(C)=O)CC[C@H]2[C@@H]3C=C(Cl)C4=CC(=O)CC[C@]4(C)[C@H]3CC[C@@]21C	-4	8.8*	-2	34	-6	9
Clc1ccc(/C=N/Nc2nc(Cl)nc3ccccc23)cc1	-1	0	70*	-3	-3	x
CSc1nc(Oc2ccc(=O)n(C)n2)nc(N(C)C)n1	-3	1	-1	7	0	x
COc1ccccc1CNC(=O)c1ccccc1OCc1ccc(F)cc1	-19	6	-6	67*	2	23
OCC1(Cc2cccc(C(F)(F)F)c2)CCN(Cc2cc(F)cc(F)c2)CC1	-31	1	-1	69*	-9	-13
C1CCN=C(Nc2nc3c(s2)CCCC3)CC1	8	0	-17	62*	0	x
CCC(C)(C)NC(=O)CN(C(=O)c1snc(C(N)=O)c1N)c1ccc2c(c1)OCCO2	2	3	8	73*	-1	x
CCOc1ccc2nc(NC(=O)CCC(=O)c3cccs3)sc2c1	-7	4	-31	-13	4	x
Cc1ccc(Oc2nc(CN3CCOCC3)nc3sc4c(c23)CCC(C)C4)cc1C (centres undefined)	-39	1	-8	65*	5	-4
COc1ccc(N2CCN(C(c3ccccc3)c3nnnn3Cc3ccc(F)cc3)CC2)cc1 (centres undefined)	-9	1	-6	50	0	x
C=CCN(C(=O)COc1ccccc1)c1nnc(-c2ccncc2)s1	-3	0	-8	-7	0	x
CCOC(=O)c1cc(C#N)c(Oc2ccc(F)cc2)nc1-c1ccccc1	-6	8	-7	4	0	x
Cc1ccc(/C=N/Nc2cc(C)nc(NCc3ccccc3)n2)cc1	x	x	-17	x	-1	15
CC(=O)NS(=O)(=O)c1ccc(NC(=O)/C=C/c2ccccc2)cc1	7	2	5	-1	-1	-7
C=CCn1c(=O)/c(=C2/Sc3cc(OC)ccc3N2C)s/c1=C1\C(=O)N(CC)C(=S)N1C	-7	11*	-15	11	34	6
COC(=O)c1sc2ccccc2c1-n1cccc1C(=O)C(=O)Nc1ccc(OC)cc1	-7	6	-62	-1	-5	x
COc1cc(/C=C2\SC(=O)N(CC(=O)Nc3cccc(C)c3)C2=O)cc([N+](=O)[O-])c1O	-1	5	-18	5	32	9
Cc1cc(-c2ccccc2)nc(N(C)N)c1S(C)(=O)=O	-4	-1	2	9	19	14
CC1CCc2c(sc3nc(CN4CCOCC4)nc(N4CCc5ccccc5C4)c23)C1 (centres undefined)	0	1	-52	23	4	11
Cc1nnnn1CC(=O)Nc1ccccc1[N+](=O)[O-]	1	0	-5	-12	3	19
CCOc1ccc(OCC)c(NC(=O)Cn2c(C)nc3ccccc3c2=O)c1	1	0	-4	16	20	11
O=C(c1cc(C2CC2)nc2ccccc12)N1N=C(C(F)F)CC1(O)C(F)F (centres undefined)	12	0	-3	-4	-4	8
SMILES	Arbovirus inh	RAM network inh	NCF1 inh	WT yeast gro inh	Hck-Nef inh	Biofilm kill mix
O=C(c1ccco1)N(CCC(c1ccccc1)c1ccco1)Cc1ccc(F)cc1 (centres undefined)	-35	8	-14	47	0	x
Cc1ccc(NC(=O)COC(=O)CCC(=O)c2ccc(Cl)cc2)cc1S(=O)(=O)N(C)C	13	11*	-8	3	1	-10
CCOc1nc(Nc2ccc(OC)cc2)nc(OCC)n1	-3	1	-17	19	3	x
O=C(CCn1ccnc1)Nc1nc2ccccc2[nH]1	2	0	-9	-21	-1	4
CCOC(=O)c1c(N)sc(C(O)(C(F)(F)F)C(F)(F)F)c1-c1ccccc1	-31	-1	-9	97*	-1	x
O=C(/C=C/c1ccccc1)Nc1cccc(S(=O)(=O)Nc2ccccc2F)c1	18	9.3*	-22	55	-34	18
CC(C)CNC(=O)c1cccc(NC(=O)CSc2ccc(Cl)cc2)c1	-10	9.8*	-6	8	1	17
CC(NS(C)(=O)=O)C(c1cccs1)N1CCN(Cc2ccccc2)CC1 (centres undefined)	0	2	169*	2	4	x
Cc1ccc(C(=O)Nc2ccc(C(=O)O)cc2)cc1S(=O)(=O)Nc1cccc([N+](=O)[O-])c1	-6	8	-4	-7	21	14
COc1ccc(NC(=O)CN(C)C(=O)c2oc3ccccc3c2C)cc1	15	1	0	6	1	3
Nn1cnnc1N/N=C/c1cc(Br)cc(Br)c1O	-32	9.6*	-6	-1	3	x
O=C(C(=O)N1CCN(c2ccc(F)cc2)CC1)c1c[nH]c2ccccc12	5	10*	-1	8	17	4
CN1C[C@@H]2C[C@@H](c3cccn3-c3nccs3)N3CCC[C@@]23C1=O	1	3	3	8	-4	10
O=C(Nc1cc(S(=O)(=O)N2CCCCC2)ccc1N1CCCCC1)c1ccncc1	x	x	-4	x	18	7
O=C(CSc1nc2ccccc2c(=O)[nH]1)Nc1ccc(S(=O)(=O)N2CCCC2)cc1	-12	2	-9	-4	0	x
COc1ccc(OC)c(/C=N\NC(=O)CC(=O)NCCc2ccccc2)c1	31*	0	0	11	24	9
CCCCN(NC(C)=O)c1nc(Cl)nc(NC(C)C)n1	-2	0	-21	1	1	x
COc1ccc(OC)c(N(CC(=O)Nc2ccc3c(c2)OCCO3)S(C)(=O)=O)c1	5	-1	2	10	-4	x
S=c1[nH]c(-c2ccccc2)cn1/N=C/c1ccccc1Br	-10	6	3	68*	15	4
Cc1nccn1CCC(=O)Nc1ccc(Cl)cc1	2	2	-2	-3	-13	8
C=CCN(CC=C)C(=S)NC(=O)c1ccc(-c2ccccc2)cc1	-15	0	-74	66*	-1	x
Cc1oc(-c2ccccc2)[n+]([O-])c1C	-2	1	x	69*	-1	x
C=CCn1c(SCc2nc3ccccc3[nH]2)nnc1-c1cccc(OC)c1	-3	0	-14	-5	11	x
